Results: ChEMBL document CHEMBL5230175, “The war on hTG2: warhead optimization in small molecule human tissue transglutaminase inhibitors” (RSC Med Chem, 2023)

Key:
[1] = target: T1, Protein-glutamine gamma-glutamyltransferase (Homo sapiens) (UniProt P21980); assay: Irreversible inhibition of human recombinant tissue transglutaminase expressed in Escherichia coli using Cbz-Glu-(gamma-p-nitrophenylester)Gly (AL5) as substrate assessed as substrate hydrolysis by measuring Kinact/Ki ratio by linear regression analysis
T1 sequence (whole entry): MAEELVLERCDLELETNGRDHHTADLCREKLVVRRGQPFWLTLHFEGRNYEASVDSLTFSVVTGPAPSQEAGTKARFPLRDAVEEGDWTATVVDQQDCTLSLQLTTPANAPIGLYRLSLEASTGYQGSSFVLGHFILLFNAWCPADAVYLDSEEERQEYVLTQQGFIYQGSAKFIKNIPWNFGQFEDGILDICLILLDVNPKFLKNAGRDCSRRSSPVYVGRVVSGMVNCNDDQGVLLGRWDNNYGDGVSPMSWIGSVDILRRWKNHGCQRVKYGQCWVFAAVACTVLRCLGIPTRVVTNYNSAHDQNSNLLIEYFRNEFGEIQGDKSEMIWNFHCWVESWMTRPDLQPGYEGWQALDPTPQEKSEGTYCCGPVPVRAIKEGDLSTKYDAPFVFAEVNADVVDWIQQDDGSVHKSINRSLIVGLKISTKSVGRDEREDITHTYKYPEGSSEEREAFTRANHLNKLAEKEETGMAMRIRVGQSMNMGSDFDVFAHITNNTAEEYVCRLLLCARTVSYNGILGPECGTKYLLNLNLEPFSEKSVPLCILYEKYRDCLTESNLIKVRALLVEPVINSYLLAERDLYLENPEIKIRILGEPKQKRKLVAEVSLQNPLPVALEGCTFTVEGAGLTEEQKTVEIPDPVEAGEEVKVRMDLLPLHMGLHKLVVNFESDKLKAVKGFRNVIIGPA
Outline: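 For TG2/AL5 under Kitz–Wilson conditions (100 μM AL5, pH 6.9 MOPS, 25 °C, 405 nm), kinact/KI was taken from simple linear regression of kobs against corrected inhibitor concentration at the lowest inhibitor concentrations.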

[2] = target: T1, Protein-glutamine gamma-glutamyltransferase (Homo sapiens); assay: Inhibition of human recombinant tissue transglutaminase expressed in Escherichia coli using Cbz-Glu-(gamma-p-nitrophenylester)Gly (AL5) as substrate assessed as substrate hydrolysis by measuring Kinact incubated for 20 mins by colorimetric analysis
[3] = target: T1, Protein-glutamine gamma-glutamyltransferase (Homo sapiens); assay: Irreversible inhibition of human recombinant tissue transglutaminase expressed in Escherichia coli using Cbz-Glu-(gamma-p-nitrophenylester)Gly (AL5) as substrate assessed as substrate hydrolysis by measuring Kinact/Ki ratio incubated for 20 mins by colorimetric analysis
[4] = target: T2, Protein-glutamine gamma-glutamyltransferase (Homo sapiens, UniProt P21980); assay: Irreversible inhibition of human recombinant tissue transglutaminase expressed in Escherichia coli using Cbz-Glu-(gamma-p-nitrophenylester)Gly (AL5) as substrate assessed as substrate hydrolysis by measuring KI incubated for 20 mins by colorimetric analysis
T2 sequence (P21980 whole entry): T1 sequence (whole entry)

[5] = target: T3, Protein-glutamine gamma-glutamyltransferase K (Homo sapiens) (UniProt P22735); assay: Irreversible inhibition of human TG1 using Cbz-Glu-(gamma-p-nitrophenylester)Gly (AL5) as substrate assessed as substrate hydrolysis by measuring observed binding constant incubated for 100 mins by colorimetric assay
T3 sequence (whole entry): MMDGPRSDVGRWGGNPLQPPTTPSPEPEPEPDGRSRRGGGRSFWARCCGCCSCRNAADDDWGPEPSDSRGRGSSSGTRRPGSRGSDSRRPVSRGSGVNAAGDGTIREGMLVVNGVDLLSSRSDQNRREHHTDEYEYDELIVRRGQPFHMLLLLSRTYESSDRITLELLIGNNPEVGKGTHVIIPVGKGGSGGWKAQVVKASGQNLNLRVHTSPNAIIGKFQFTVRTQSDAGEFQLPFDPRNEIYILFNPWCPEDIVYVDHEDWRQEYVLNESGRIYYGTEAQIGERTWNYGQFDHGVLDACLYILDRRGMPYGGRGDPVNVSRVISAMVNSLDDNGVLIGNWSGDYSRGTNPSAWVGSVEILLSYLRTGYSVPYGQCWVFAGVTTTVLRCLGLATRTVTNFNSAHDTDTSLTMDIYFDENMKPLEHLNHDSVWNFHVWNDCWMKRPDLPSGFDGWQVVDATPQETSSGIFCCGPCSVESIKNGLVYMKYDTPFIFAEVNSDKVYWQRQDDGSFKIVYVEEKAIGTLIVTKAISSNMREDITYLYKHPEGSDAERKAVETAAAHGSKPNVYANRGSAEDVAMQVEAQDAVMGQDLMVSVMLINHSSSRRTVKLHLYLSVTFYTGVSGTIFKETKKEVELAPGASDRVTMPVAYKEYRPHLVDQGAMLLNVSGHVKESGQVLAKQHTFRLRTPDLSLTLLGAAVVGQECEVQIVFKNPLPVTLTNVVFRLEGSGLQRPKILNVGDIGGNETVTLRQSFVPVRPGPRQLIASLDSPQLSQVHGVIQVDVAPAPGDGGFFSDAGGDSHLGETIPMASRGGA

[6] = GSH reactivity in aqueous buffer assessed as GSH adduct formation by measuring corrected intrinsic second order rate constant (K2 corrected) by HPLC analysis; type: physicochemical
Outline: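 GSH stock diluted to final 15 mM in aqueous buffer (pH 8.0 used, 7.4 too slow), reaction started with inhibitor at final 0.5 mM, 2% v/v DMSO. Incubated at 22 °C and aliquots taken over at least 5–6 half-lives. HPLC with UV 214/254 nm tracked adduct growth and inhibitor loss, fitted mono-exponentially to give pseudo-first-order kobs. kobs was divided by [thiol] and then by the thiolate fraction (pKa 8.7) to give kcorr2. Run in duplicate.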

[7] = Ratio of Kinact/Ki for inhibition of human tissue transglutaminase assessed as substrate hydrolysis to corrected second order rate constant (K2 corrected) for GSH reactivity in aqueous buffer assessed as GSH adduct formation; type: physicochemical
[8] = target: T4, Coagulation factor XIII A chain (Homo sapiens) (UniProt P00488); assay: Reversible inhibition of human factor XIIIa using peptidic FRET-quenched probe A101 as substrate by fluorescence based assay relative to control; conditions: concentration not given here
T4 sequence (whole entry): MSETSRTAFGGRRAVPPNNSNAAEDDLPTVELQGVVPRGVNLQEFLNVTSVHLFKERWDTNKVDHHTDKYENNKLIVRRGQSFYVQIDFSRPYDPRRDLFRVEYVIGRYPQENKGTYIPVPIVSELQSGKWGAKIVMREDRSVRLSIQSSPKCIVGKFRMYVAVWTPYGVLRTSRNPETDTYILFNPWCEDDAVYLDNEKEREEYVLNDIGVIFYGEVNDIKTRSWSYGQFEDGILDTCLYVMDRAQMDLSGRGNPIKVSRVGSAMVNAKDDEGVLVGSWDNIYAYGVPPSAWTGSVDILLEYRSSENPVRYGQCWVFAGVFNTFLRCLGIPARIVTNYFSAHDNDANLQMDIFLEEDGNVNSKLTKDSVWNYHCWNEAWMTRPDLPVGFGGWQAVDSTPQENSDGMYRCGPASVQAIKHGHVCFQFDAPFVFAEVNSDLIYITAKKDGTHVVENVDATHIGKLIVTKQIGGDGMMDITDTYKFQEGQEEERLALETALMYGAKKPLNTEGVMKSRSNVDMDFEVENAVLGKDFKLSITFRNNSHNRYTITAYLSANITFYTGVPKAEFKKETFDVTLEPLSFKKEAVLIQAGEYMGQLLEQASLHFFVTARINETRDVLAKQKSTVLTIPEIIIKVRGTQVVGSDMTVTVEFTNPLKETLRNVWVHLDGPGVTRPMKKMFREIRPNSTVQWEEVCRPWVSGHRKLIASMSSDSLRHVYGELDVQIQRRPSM

[9] = Metabolic stability in pooled cryopreserved human hepatocytes assessed as half-life at 1 uM measured upto 120 mins by LC-MS/MS analysis; type: ADME, cell-based, Hepatocyte
Outline: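 Samples were taken at 0, 5, 15, 30, 60 and 120 min, acetonitrile-quenched with internal standard, and analysed by LC-MS/MS. Half-life came from exponential decay of the parent/IS ratio relative to T = 0.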

[10] = Metabolic stability in human whole blood assessed as half-life at 1 to 5 uM measured upto 120 mins by LC-MS/MS analysis; type: ADME, tissue-based; conditions: dose 1-5 µM
Outline: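 Pooled human whole blood (K3-EDTA) was spiked to 1 or 5 μM compound. Aliquots taken at 0, 15, 30, 60 and 120 min were quenched in acetonitrile with 0.1% formic acid and internal standard, then analysed by LC-MS/MS. Percent parent remaining is the peak-area ratio versus T = 0; half-life comes from an exponential decay fit.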

[11] = target: T1, Protein-glutamine gamma-glutamyltransferase (Homo sapiens); assay: Irreversible inhibition of human TG2 using Cbz-Glu-(gamma-p-nitrophenylester)Gly (AL5) as substrate assessed as substrate hydrolysis by measuring observed binding constant incubated for 20 mins by colorimetric assay
[12] = target: T2, Protein-glutamine gamma-glutamyltransferase; assay: Reversible inhibition of human recombinant tissue transglutaminase expressed in Escherichia coli using Cbz-Glu-(gamma-p-nitrophenylester)Gly (AL5) as substrate assessed as substrate hydrolysis by measuring Ki incubated for 20 mins by colorimetric analysis
Outline: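 For TG2 reversible inhibition, the same AL5 colorimetric assay (MOPS pH 6.9, 7.5 mM CaCl2, 0.25 μM TG2, 405 nm) was run at 100 and 50 μM AL5. Initial rates were taken over the first 10% conversion of the uninhibited control, and 1/v0 was plotted against [I] in a Dixon plot; Ki came from the intersection of the lines.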

SMILES	Ratio [1]	Kinact [2]	Ratio [3]	Ki [4]	K [5]	K [6]	Ratio [7]	inhibition [8]	half-life at 1 µM [9]	half-life at up to 5 µM [10]	K [11]	Ki [12]
O=C(CN=C=S)N1CCN(C(=O)C23CC4CC(CC(C4)C2)C3)CC1	17.7 10^3/M/min	0.23 min⁻¹	26.3 10^3/M/min	8.83 µM	–	–	–	–	–	–	–	–
C=C(Cl)C(=O)NCC(=O)N1CCN(C(=O)C23CC4CC(CC(C4)C2)C3)CC1	3140 10^3/M/min	7.28 min⁻¹	3130 10^3/M/min	2.32 µM	0.022 min⁻¹	59.387 10^-3/M/min	0.053	76%	1.53 h	0.533 h	0.509 min⁻¹	–
C=C(F)C(=O)NCC(=O)N1CCN(C(=O)C23CC4CC(CC(C4)C2)C3)CC1	28.5 10^3/M/min	1.17 min⁻¹	30.4 10^3/M/min	38.4 µM	–	–	–	–	–	–	–	–
C=C(Br)C(=O)NCC(=O)N1CCN(C(=O)C23CC4CC(CC(C4)C2)C3)CC1	2320 10^3/M/min	4.69 min⁻¹	2410 10^3/M/min	1.95 µM	0.018 min⁻¹	–	–	–	–	–	0.497 min⁻¹	–
C=C(C(=O)NCC(=O)N1CCN(C(=O)C23CC4CC(CC(C4)C2)C3)CC1)C(F)(F)F	209 10^3/M/min	5.22 min⁻¹	171 10^3/M/min	30.6 µM	–	–	–	–	–	–	–	–
C/C=C/C(=O)NCC(=O)N1CCN(C(=O)C23CC4CC(CC(C4)C2)C3)CC1	6.7 10^3/M/min	–	8.3 10^3/M/min	61.8 µM	–	–	–	–	–	–	–	–
C[S+]([O-])CCCCN=C=S (configuration not stated) [SULFORAPHANE]	–	0.27 min⁻¹	–	366 µM	–	–	–	–	–	–	–	–
CC(=O)C(=O)NCC(=O)N1CCN(C(=O)C23CC4CC(CC(C4)C2)C3)CC1	–	–	–	–	–	–	–	–	–	–	–	154 µM
[N-]=[N+]=CC(=O)NCC(=O)N1CCN(C(=O)C23CC4CC(CC(C4)C2)C3)CC1	95 10^3/M/min	2.82 min⁻¹	107 10^3/M/min	26.3 µM	–	–	–	–	–	–	–	–
O=C(NCC(=O)N1CCN(C(=O)C23CC4CC(CC(C4)C2)C3)CC1)C(F)Cl (configuration not stated)	16 10^3/M/min	1.57 min⁻¹	17.8 10^3/M/min	88.5 µM	–	–	–	–	–	–	–	–
C#CC(=O)NCC(=O)N1CCN(C(=O)C23CC4CC(CC(C4)C2)C3)CC1	87.7 10^3/M/min	6.83 min⁻¹	97.5 10^3/M/min	70.1 µM	–	–	–	–	–	–	–	–
